The data set relates to MS2 coat protein. The data set is described as follows: apparent Kd, MS2 coat protein; higher = weaker binding; RNA-MaP array; FMN 200 µM where present. An outline of the steps:
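The titrant was SNAP-549-labelled MS2 coat protein, run from 0.7 or 1.5 nM in doubling steps to 3 µM. It was applied to designs transcribed by stalled E. coli RNA polymerase on Illumina sequencing-chip clusters, without ligand first and then with constant ligand, in 100 mM Tris-HCl pH 7.5, 80 mM KCl, 4 mM MgCl2, BSA, DTT, yeast tRNA and Tween-20. The apparent Kd is the median of filtered per-cluster binding-curve fits, with green signal normalised to red-channel RNA signal and control-cluster median Fmax.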

Where [1] appears, read: designed as: OFF switch for flavin mononucleotide, no ligand.
Where [2] appears, read: ligand present: flavin mononucleotide, designed as: OFF switch for flavin mononucleotide.
[3] abbreviates: designed as: ON switch for flavin mononucleotide, no ligand.
The mark [4] stands for this setting: ligand present: flavin mononucleotide, designed as: ON switch for flavin mononucleotide.

As usually defined, the apparent Kd is the concentration giving half-maximal binding under the conditions of the assay. As for “CCUCAGUAAGGAUAUCAGCUUAUGGAGUUGGUAAUGAGAGCUGAGAAGGUACAUGAGGAUCACCCAUGUUAGUU”, the “apparent Kd” value turned out to be 27.7 nM under setting [1] and 73.7 nM under setting [2]. As to “AAUUAAUUGUAGAAGGUACUUAAUUAUGAUAUGUAAGGAUAUACGAUAUUAUUACGACAUGUAUGACAUGAGGAUCACCCAUGU”, the “apparent Kd” value amounted to 12.4 nM under setting [3] and 9.23 nM under setting [4].

For the sequence “UAAGUUUAGGUAGGAUAUACUUUAAAUUUCUCUAUCCAUACAUGAGGAUCACCCAUGUUUACAUUGUAGAAGGACCACUAUGUU”, the “apparent Kd” value reads like this: under setting [1], 24.6 nM; under setting [2], 20.4 nM. For “AGGUGACAUGAGGAUCACCCAUGUCAGGAUAUAUACACUGCCGGCGUGACGCCGGCAGAUAGAAGGGACAAAAU”, in that order: 15.9 nM and 18.4 nM. For “AGUGACGACGAGGAUAUUCCGGUAGCCUACUAAGAAGAAGGUGUCACAUGAGGAUCACCCAUGUUUAGUUUCGC”, in that order: 141 nM and 68.7 nM. Take “UUAAAUCAUGUAGGAUAUGCAUGGCGAAGCUACGCAGAAGGACAUGAGGAUCACCCAUGUUAAAGCGACCGAGUUCGGUUGCAA”: the “apparent Kd” value reads like this: under setting [1], 124 nM; under setting [2], 214 nM.

As for “UUAUUAUAUGUAGGAUAUGCAUAUUAUUAUUAUGCAGAAGGACAUGAGGAUCACCCAUGUAUAUUGUUAUUAUAUAUUAUAUAU”, the “apparent Kd” value by setting is: under setting [1], 25.5 nM; under setting [2], 37 nM. With “AAUUCACAUGAGGAUCACCCAUGUCAGGAUAUGGUGACGCGGGUUUCGGUGCGUGUUGCCAGAAGGGACGGCUG”, under setting [2], the “apparent Kd” value came out at 115 nM.

“UUUAUAUAGUAAGGAUAUGUAUUAUUUCUAUCAACAGAAGGUACUGACAUGAGGAUCACCCAUGUUUUAGUGUGGGCAUGUAGU”: the “apparent Kd” value came to 261 nM under setting [1] and 381 nM under setting [2]. Consider “CUCAUGUGAGGAUAUCAGUAGUGAUACGAUAGUAUUACUGCUGAGAAGGUACAUGAGGAUCACCCAUGUUCCUC”, for which the “apparent Kd” value worked out at 26.9 nM under setting [1] and 37.8 nM under setting [2]. For “UUAAUGUGAGGAUAUCAGGUGUGCUAGCGUACUGGUACAUCUGAGAAGGCACAUGAGGAUCACCCAUGUUCUUC”, in that order: 37 nM and 135 nM. As to “UGAAUGUGAGGAUAUGGUGAGUAGUGCCUAAGCGCUGCUCACCAGAAGGCACAUGAGGAUCACCCAUGUACUUG”, the “apparent Kd” value is, setting by setting: under setting [1], 61.7 nM; under setting [2], 192 nM.

Regarding “UUUUAGUCAGGAUAUACAUGAGGAUCACCCAUGUAAAAUUUUAAUUUAAUUUUAAGGUGUAGAAGGGACAUUAA”, the “apparent Kd” value runs as follows: under setting [1], 27.6 nM; under setting [2], 29.4 nM. The corresponding values for “AUCCGGCGUGUAGGAUAUGGAAAAGAUUAGGAUCCAGAAGGACAUGAGGAUCACCCAUGUACAUGUAAACAGUCAUCACCGGAA” are 34.1 nM and 49.6 nM. The corresponding values for “GGUGGACAUGAGGAUCACCCAUGUGAGGAUAUCGGCCGGCUAGUGGCGGCUGGCUUCACGAGAAGGCGCAUAGU” are 85.8 nM and 107 nM.

For “GUCGGAAACGACAAAGUAGCAUAGGAGGAUAUUCAUUAAAACAUGAGGAUCACCCAUGUAAAUUGGGAGAAGGCCUAUGCUACA”, the “apparent Kd” value runs as follows: under setting [3], 17.8 nM; under setting [4], 5.26 nM. Take “UAUAUAUAGUAAGGAUAUGUAUAUAUUAUAUAAACAGAAGGUACUGACAUGAGGAUCACCCAUGUUUUAGUGUGGGCAUGUAGA”: the “apparent Kd” value reads like this: under setting [1], 67.8 nM; under setting [2], 98.9 nM. The corresponding values for “GAUAAACAUGAGGAUCACCCAUGUGAGGAUAUGCGUACGUUGUCCGUAGGCGACGUGCGCAGAAGGCGCAAGGU” are 99.4 nM and 216 nM.

“GCAGCUUAUGCAGGAUAUCAGCACGUGUAGUGCUGAGAAGGGCACAUGAGGAUCACCCAUGUGAUCAAUUAAUAUAAAUGCUGC”: the “apparent Kd” value is 12.8 nM under setting [1] and 48.5 nM under setting [2]. For the sequence “GGUCUGAUAUGAGGAUAUGCUCAGGAAUACUGAGCAGAAGGCAUGUGAAUACAUGAGGAUCACCCAUGUGAUCAAUACAGACCA”, the “apparent Kd” value under setting [3] is 140 nM and the “apparent Kd” value under setting [4] was found to be 26 nM. Regarding “AAGUCGUGAGGAUAUACAUGGAUAUACAUUUAUGUAGAACUACAUGAGGAUCACCCAUGUAGAAGGCACGAAUA”, the “apparent Kd” value under setting [1] is 56.2 nM and the “apparent Kd” value under setting [2] stood at 147 nM.

For the sequence “AUGGAUACCACAGGAUAUACCUGGAAUAUCCAGGUAGAAGGGUGGUCCAUCCUAUGUAAAUACAUGAGGAUCACCCAUGUGUCC”, the “apparent Kd” value is, setting by setting: under setting [3], 256 nM; under setting [4], 244 nM. The corresponding values for “AGUGUCGGCACAGGAUAUGAGAUGCCGGCAGACAUGAGGAUCACCCAUGUAAGCGACCCAGGCAGUCAGAAGGGUGAUCGACAA” are 156 nM and 44.4 nM. Take “UGGUACUAGGGAGGAUAUGGGAAGAUACAUGAGGAUCACCCAUGUUUAAGAAUGCCCAGAGGCAACUAGAAGGCCCUAGUACCU”: the “apparent Kd” value came to 66.2 nM under setting [3] and 16.9 nM under setting [4]. On to “UCUAUGUAGAUUCGUCAAUACAGUUAGGAUAUGAGAUACAUGAGGAUCACCCAUGUGCAUGUGGAUUAGAAGGAACAAUUAACU”, for which the “apparent Kd” value is, setting by setting: under setting [1], 93.4 nM; under setting [2], 69.8 nM. Regarding “AUAUCUUUAUCAGGAUAUGGACAGGCCUGUCCGUAUUGAGACAGUAACAUGAGGAUCACCCAUGUCCAGAAGGGAUCGAUGUAU”, the “apparent Kd” value worked out at 56.5 nM under setting [1] and 45.8 nM under setting [2].

For “CUGGGCGGAGGAUAUGCGGGUUGGGCUUUUGUUCGGCUGGGACAUGAGGAUCACCCAUGUAGAAGGUUGUUCGG”, the “apparent Kd” value under setting [1] came out at 168 nM and the “apparent Kd” value under setting [2] was found to be 124 nM. The corresponding values for “UCAUACAUGAGGAUCACCCAUGACAUGAGGAUCACCCAUGUGCAGGAUAUACGUGAUAUAAUAUAGUAGAAGGGCAGACUAUAU” are 51.9 nM and 57.6 nM. For “CUAGCAUACCGAGGAUAUUCAUAUAAUAAAUAAACAUGAGGAUCACCCAUGUGGCGAAAGCCUAGGGAGAAGGCGGAAUGCUAA”, the “apparent Kd” value was found to be 185 nM under setting [3] and 24.8 nM under setting [4]. The corresponding values for “AGGUGGUGUGGAAAGGAUAUACGGUUGAGGACAUGAGGAUCACCCAUGUGGUAGAGGACGUGAGUGUAGAAGGUUCGGGAUUGGU” are 74.9 nM and 52.1 nM. In the case of “UGUGUUGCGCAGGAUAUGCUGGACAUGAGAGCUGCAGAAGGGCGAACAUGAGGAUCACCCAUGUUUUCCUCGGC”, the “apparent Kd” value under setting [1] amounted to 14.1 nM and the “apparent Kd” value under setting [2] came to 14.6 nM. With “UUUUUUUAAUAGAAGGAGGACUUCAUGAGGAUCACCCAUGUGUUAGUACUUAGGAUAUGUAAUAACAUGAGGAUCACCCAUGUC”, the “apparent Kd” value is, setting by setting: under setting [3], 51.9 nM; under setting [4], 48.7 nM. On to “AAAUAGUCAGGAUAUACAUGAGGAUCACCCAUGUAAACUUUUAGUUUAAUUUGAAUGUGUAGAAGGGACAUUAA”, for which the “apparent Kd” value is, setting by setting: under setting [1], 28.1 nM; under setting [2], 33 nM. For “GGAAGAGUAGGAUAUACAUGAGGAUCACCCAUGUCCUGGAGAAGCAAUUCGAUAUCCUGUAGAAGGACUAAUCU”, in that order: 40 nM and 36.1 nM. The corresponding values for “UCGGCGCGAGGAUAUACGUUUGCUUUUUAGGAUCGUUGCGUACAUGAGGAUCACCCAUGUAGAAGGCGCGCCGC” are 14.6 nM and 19.5 nM. For “CCGGGUCGGGAGGAUAUUCGGGCCCAAGGGCUUGGAGAAGGCUCGACAUGAGGAUCACCCAUGUAAGUGUAAGG”, in that order: 345 nM and 698 nM. For the sequence “CCUAGAGAAGGAUAUACAUGAGGAUCACCCAUGUUCCGGCGCACAAUUAUGCGCCAAUGUAGAAGGUCUGGGCA”, the “apparent Kd” value reads like this: under setting [1], 23.6 nM; under setting [2], 26.6 nM.

With “GUCAGCUCGUGAGGAUAUACAACACUGCUUCGGCAGUGUAUUAAAAUCACAUGAGGAUCACCCAUGUAGAAGGCACGAGCUGAU”, the “apparent Kd” value under setting [1] came out at 5.04 nM and the “apparent Kd” value under setting [2] stood at 7.7 nM.

For “GUAUCGUGAGGAUAUCCAAUAUAUGACAUGAGGAUCACCCAUGUUUCCACUCGUACCUCCGGAGAAGGCACAGUUU”, the “apparent Kd” value reads like this: under setting [1], 32.2 nM; under setting [2], 27.9 nM.

“AACAGGACAGGAUAUACAUGAGGAUCACCCAUGUAGGAAUUAAGCAGCGUACCACACAGUAGAAGGGUCAUGGA”: the “apparent Kd” value runs as follows: under setting [1], 35.5 nM; under setting [2], 34.6 nM. “UCCUACAUGGGAGGAUAUCCUCAUGAGACAUGAGGAUCACCCAUGUAUUAUAAGCCGAAAGGCAAGGAGAAGGCCCAUGUAGGU”: the “apparent Kd” value is, setting by setting: under setting [3], 34.9 nM; under setting [4], 18 nM. For “UUAAUUAUACAAGGAUAUCUAUUGUAGUUUCGACUGACAUGAGGAUCACCCAUGUAAAUAUGUUAAGAGAAGGUGUAUUUUAAA”, in that order: 56.8 nM and 40.4 nM. For “AGGAGGUCAGGAUAUGCAUGGCGGGACUUGCGUCGUGGCGUGCAGAAGGGACAUGAGGAUCACCCAUGUGGAGG”, the “apparent Kd” value is, setting by setting: under setting [1], 125 nM; under setting [2], 181 nM. For the sequence “ACUGGUCGAGGAUAUACAAUCGUGCUUCGGCACGUAAGAUCACAUGAGGAUCACCCAUGUAGAAGGCGACCAGU”, the “apparent Kd” value came out at 60.3 nM under setting [1] and 743 nM under setting [2].

Take “AUAUUGUGAGGAUAUCCAAUAUAUGACAUGAGGAUCACCCAUGUUUCCACUCGUACCUCCGGAGAAGGCACUUAAA”: the “apparent Kd” value by setting is: under setting [1], 20.5 nM; under setting [2], 23.2 nM. For “AUUUCAAUCUAUACUAUACAAACAACAUGAGGAUCACCCAUGUAGGAUAUCGUAUGUAUCAACUACGAGAAGGACAUAAUCUUA”, in that order: 13.7 nM and 13.4 nM. On to “GCUCUACAUGAGGAUCACCCAUGUCCAUCCGCACGAGGAUAUGCAUGGGCGAAAGCUGGUGCAGAAGGCGUGGGAC”, for which the “apparent Kd” value by setting is: under setting [3], 190 nM; under setting [4], 98.8 nM.

For “CCAUGCAUAGCGAUAUGAUCGAGAGAUCAUGUCGCUAAAUUUAGAAGGACAUGAGGAUCACCCAUGUAGGAUAUGGGAGCAUGU”, the “apparent Kd” value by setting is: under setting [3], 222 nM; under setting [4], 49.7 nM. Turning to “AAUAAUGUGAAGGAUAUCACUAGCGAUAGCUAGUGAGAAGGUCACACAUGAGGAUCACCCAUGUGUUCCAAUAA”, the “apparent Kd” value is, setting by setting: under setting [1], 43.2 nM; under setting [2], 172 nM.

For the origin of these results see the EternaBench riboswitch data.
